Source: PubChem BioAssay
APJ agonist: agonists of human apelin receptor APJ, primary screen, CHO-K1 cells, PathHunter beta-arrestin, luminescence. hit rate 0.11% among 330,000. 0% DMSO wells, 100% apelin. activation, % at 20 µM. P35414. AID 2520, 2010;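 active = activation more than six SD over the plate average, tested at 20 µM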;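 note: 0% = DMSO alone and 100% = apelin-13 at 10 nM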
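Incubation: overnight seeding, 90 min compound at 25 °C, 1 h detection; test system: PathHunter CHO-K1 APJ (AGTRL-1) beta-arrestin reporter cells; amount: 1000 cells/well; doses: one dose, 20 µM compound, 1% DMSO; measured by: beta-gal luminescence; measure: agonist-driven arrestin binding to APJ; benchmarks: negative DMSO alone, positive Apelin-13 at 10 nM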
EBI2 antag: EBI2 receptor antagonists, beta-arrestin recruitment, primary screen, cell-based, luminescence, 7a,25-OHC stimulation, uHTS | 7a,25-OHC stimulated | inhibition, % at 5 µM | hit rate 0.81% among 360,000 | AID 651636, 2012; in the data active = inhibition above about 38%;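 note: enzyme fragment complementation signal reports receptor beta-arrestin coupling in cells; 0% = agonist plus DMSO wells and 100% = wells without agonist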
CCR6 antagonist: CCR6 receptor antagonists, primary screen, cell-based, CHO-K1, luminescence, beta-arrestin, uHTS; C-C chemokine receptor type 6 (Homo sapiens), P51684; inhibition, % at 20 µM; CHO-K1 CCR6 PathHunter beta-arrestin, CCL20-stimulated; hit rate 0.49% among 340,000;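 active = compounds whose inhibition of the agonist-driven luminescence signal at 20 µM reaches about 50%, limit read from the data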;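 note: cells stimulated with CCL20 at 14 nM final; plate controls were DMSO with CCL20 for no effect and DMSO without agonist for full effect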
CXCR6 block: CXCR6 receptor inhibitors, primary screen, cell-based, beta-arrestin, luminescence, CHO-K1 PathHunter, 1536-well | C-X-C chemokine receptor type 6 (Homo sapiens), O00574 | inhibition, % at 20 µM | hit rate 0.36% among 360,000 | AID 602244, 2012; in the data active = inhibition above about 34%, passing the limit was not always enough;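 note: antagonist mode with CXCL16 agonist at 10 nM final; 0% = 10 nM CXCL16 with DMSO and 100% = unstimulated wells without agonist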
Target sequence (O00574 whole entry, looked up): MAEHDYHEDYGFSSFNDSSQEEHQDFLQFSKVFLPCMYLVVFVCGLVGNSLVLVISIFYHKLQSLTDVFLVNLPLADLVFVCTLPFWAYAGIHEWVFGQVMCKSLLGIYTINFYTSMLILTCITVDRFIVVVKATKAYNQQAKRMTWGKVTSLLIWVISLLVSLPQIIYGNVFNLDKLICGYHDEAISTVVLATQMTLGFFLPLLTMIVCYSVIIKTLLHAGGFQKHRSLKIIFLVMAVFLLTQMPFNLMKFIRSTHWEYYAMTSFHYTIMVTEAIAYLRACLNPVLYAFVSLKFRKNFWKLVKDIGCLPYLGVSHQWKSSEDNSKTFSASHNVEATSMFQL
APJ antag: antagonists of human apelin receptor APJ, primary screen, CHO-K1 cells, beta-arrestin complementation, luminescence; P35414; inhibition, % at 20 µM; AID 2521, 2010; hit rate 0.32% among 330,000;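 active = inhibition above about 40% at 20 µM, limit read from the data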;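 note: cells challenged with 10 nM apelin-13 agonist together with compound; plate controls were apelin-13 plus DMSO wells for no effect and DMSO wells lacking apelin-13 for full effect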
Numbers without * were called inactive. Rows were chosen to be rich in hits. Some 1.5% of all compounds tested hit in one or more screens of this group.

For CC(C)CN=Cc1c(O)c([N+](=O)[O-])cc2oc3c(c12)CCCC3 the results were APJ agonist 0.9, EBI2 antag -7.8, CCR6 antagonist 36.3, CXCR6 block 33.5 and APJ antag 13.8.
CC(C)C[C@@H](CN1CCCC1CN1C(=S)NC[C@@H]1Cc1ccccc1)N1C[C@H](Cc2ccc(O)cc2)N(CC2CCCCC2)C1=S (stereo partly specified) was read as EBI2 antag 16.0 and CXCR6 block -0.2.
Screening O=C(/C(=C/c1ccc(Cl)cc1)c1nc2ccccc2[nH]1)c1ccccc1 returned APJ agonist -1.1, EBI2 antag 50.3*, CCR6 antagonist 17.8, CXCR6 block 11.5 and APJ antag 14.6.
For Oc1[nH]c2ccccc2c1N=Nc1nc2ccccc2s1 the results were APJ agonist -7.7, EBI2 antag 13.9, CCR6 antagonist 58.3*, CXCR6 block 27.6 and APJ antag 36.7.
Screening Cc1cccc(NC(=O)c2cc(S(=O)(=O)N3CCCCC3)c[nH]2)c1 returned EBI2 antag 0.5 and CXCR6 block -0.1.
Screening Cc1ccccc1NC(=O)c1cccc(NC(=O)c2ccccc2C(=O)O)c1 returned APJ agonist -1.0, EBI2 antag -7.6, CCR6 antagonist -3.1, CXCR6 block 7.6 and APJ antag 18.5.
`CC(=O)Nc1ccc(S(=O)(=O)N(C)CC(=O)N2CCN(C(=O)c3ccco3)CC2)cc1` gave APJ agonist -0.8, EBI2 antag 2.6, CCR6 antagonist 5.8, CXCR6 block -2.1 and APJ antag 7.5.
`Cc1cccc(N2CCN(C(=O)c3cc4cc(F)ccc4[nH]3)CC2)c1C` gave APJ agonist -2.0, EBI2 antag 91.7*, CCR6 antagonist -1.2, CXCR6 block 13.5 and APJ antag -5.1.
For O=C(NNC(=S)NC(=O)C12CC3CC(CC(C3)C1)C2)c1ccncc1 the results were APJ agonist -8.9, EBI2 antag 6.0, CCR6 antagonist 50.7*, CXCR6 block 30.7 and APJ antag 27.9.
For O=C(Cn1sc2ccccc2c1=O)NC12CC3CC(CC(C3)C1)C2 the results were APJ agonist 7.9, EBI2 antag 32.0, CCR6 antagonist 28.7, CXCR6 block 40.6* and APJ antag 3.4.
For COc1cc([N+](=O)[O-])cc(/C=N/NC(=O)C(C)Nc2ccccc2C)c1O (stereo unspecified) the results were APJ agonist -3.1, EBI2 antag 68.9*, CCR6 antagonist 42.2, CXCR6 block 24.6 and APJ antag 12.7.
For CCCCN1CC(COCc2ccccc2)Oc2cccc(OCCN3C(=O)[C@@H]4[C@H](C3=O)C3C=C[C@H]4C3)c2S1(=O)=O (stereo partly specified) the results were EBI2 antag -20.4, CCR6 antagonist 6.0 and CXCR6 block 6.9.
For COc1ccccc1C(=O)Nc1nnc([C@H]2C[C@H](O)[C@@H](CO)O2)s1 the results were EBI2 antag -6.8 and CXCR6 block 11.1.
O=C(NCC(F)(F)F)[C@H]1O[C@@H](n2ccc(=O)[nH]c2=O)[C@H](O)[C@@H]1O was read as EBI2 antag 13.4 and CXCR6 block 1.7.
Screening CCC(=O)NC(c1ccc(C)cc1)c1cc(Cl)c2cccnc2c1O (stereo unspecified) returned APJ agonist -4.2, EBI2 antag 31.6, CCR6 antagonist 55.8*, CXCR6 block 12.0 and APJ antag 25.8.
`CCC(C)Sc1ccc(-c2nc3ccc(C)cn3c2NCc2ccccc2)cc1OC` (stereo unspecified) gave APJ agonist 13.7, EBI2 antag 69.4*, CCR6 antagonist 46.0, CXCR6 block 30.7 and APJ antag -68.0.
CCOP(=O)(OCC)C(C#N)=C1SCN(c2ccc(Cl)cc2)CS1 was read as APJ agonist -0.9, EBI2 antag 1.9, CCR6 antagonist 81.8*, CXCR6 block 28.1 and APJ antag 20.5.
Screening COC(=O)c1cc(=O)n(Cc2ccc(OC)cc2)c(=NCc2ccc(OC)cc2)s1 returned APJ agonist -3.3, EBI2 antag 42.4, CCR6 antagonist 30.0, CXCR6 block 2.0 and APJ antag 4.4.
`N#Cc1nc(-c2ccc(OCc3ccc(Cl)cc3)cc2)oc1N1CCC(C(N)=O)CC1` gave APJ agonist -1.5, EBI2 antag -4.9, CCR6 antagonist 11.2, CXCR6 block 2.0 and APJ antag 5.8.
Screening CCO[C@@H]1OC(C(=O)N2CCN(Cc3ccc4c(c3)OCO4)CC2)=C[C@H](c2ccc(Br)cc2)[C@H]1CCCO returned APJ agonist -12.3, EBI2 antag 29.3, CCR6 antagonist 51.5*, CXCR6 block 36.1 and APJ antag -3.0.
Screening CC(=O)Nc1cccc(OCC(O)Cn2cnc3ccccc32)c1 (stereo unspecified) returned APJ agonist -1.9, EBI2 antag -8.2, CCR6 antagonist -11.8, CXCR6 block 1.5 and APJ antag -7.2.
O=C(Oc1c(CN2CCOCC2)cc(Cl)c2cccnc12)c1ccccc1Cl was read as APJ agonist -1.9, EBI2 antag 53.0*, CCR6 antagonist 41.9, CXCR6 block 27.7 and APJ antag 10.8.
`CCN(CC)c1c([N+](=O)[O-])c(=O)n(C)c2ccccc12` gave APJ agonist -0.7, EBI2 antag -0.4, CCR6 antagonist 15.8, CXCR6 block -6.0 and APJ antag 7.7.
COC(=O)c1cc(=O)n(Cc2ccc3c(c2)OCO3)c(=Nc2ccc(F)c(Cl)c2)s1 was read as APJ agonist -3.1, EBI2 antag 63.9*, CCR6 antagonist 14.7, CXCR6 block -0.2 and APJ antag 16.3.
`CC1(C(=O)NS(=O)(=O)C2CC2)CCCN(C(=O)c2ccc3ccccc3c2)C1` (stereo unspecified) gave EBI2 antag -2.2 and CXCR6 block 5.4.
CCN(C(=O)COC(=O)CNC(=O)c1ccc(Cl)cc1Cl)c1c(N)n(Cc2ccccc2)c(=O)[nH]c1=O was read as APJ agonist -2.1, EBI2 antag -3.8, CCR6 antagonist 5.9, CXCR6 block 4.7 and APJ antag -0.2.
`Cc1nc([N+](=O)[O-])c(Br)n1Cc1ccc(Cl)c(Cl)c1` gave EBI2 antag 50.2*, CCR6 antagonist 7.7 and CXCR6 block 5.7.
O=C1C(F)=CC(COC(c2ccccc2)(c2ccccc2)c2ccccc2)OC1n1cc(F)c(=O)[nH]c1=O (stereo unspecified) was read as EBI2 antag -5.9, CCR6 antagonist 99.0* and CXCR6 block 66.7*.
`O=C(CCN1CCN(C/C=C/c2ccccc2)CC1)Nc1ccc(Cl)cc1` gave APJ agonist -3.8, EBI2 antag -6.6, CCR6 antagonist 1.8, CXCR6 block -6.8 and APJ antag -25.1.
For Cc1cccc2nc(CSc3nc4ccc([N+](=O)[O-])cc4[nH]3)c(Br)n12 the results were APJ agonist 1.2, EBI2 antag 1.5, CCR6 antagonist 51.5*, CXCR6 block 10.3 and APJ antag 19.9.
COc1cc(/C=C2\CCC(C3CCCC3)C2=O)cc(OC)c1OC (stereo unspecified) was read as APJ agonist -2.5, EBI2 antag -42.1, CCR6 antagonist 3.9, CXCR6 block 6.5 and APJ antag -2.5.
Screening O=C(c1ccccc1)N1CCN(c2ncnc3c2cnn3-c2ccccc2)CC1 returned APJ agonist 7.4, EBI2 antag -4.9, CCR6 antagonist 2.6, CXCR6 block -5.5 and APJ antag 12.4.
CC(C)OCCc1cccc[n+]1[O-] was read as EBI2 antag 0.0 and CXCR6 block -6.2.
